Active and inactive are the calls of the source. The rule behind the calls is not given here.
What was measured:
[1] = system: SR; test: Growth inhibition of human SR cells incubated for 48 hrs by sulforhodamine B assay; format: functional
Procedure, shortened: (§1)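 NCI-60 screen run at NCI. Cells grown in RPMI medium with 5% FBS and 2 mM L-glutamine, plated at 5,000–40,000 cells/well, and preincubated 24 h at 37 °C. Time-zero plates were TCA-fixed. Compounds came from DMSO stocks and were tested at five concentrations from 10^-4 to 10^-8 M for 48 h. Cells were then TCA-fixed, stained with 0.4% SRB, and OD read at 515 nm. GI50 is the concentration giving a 50% reduction in net protein increase versus control.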

[2] = system: EKVX; test: Growth inhibition of human EKVX cells incubated for 48 hrs by sulforhodamine B assay; format: functional
Procedure, shortened: (§2)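 NCI-60 screen. Compounds were dosed at five concentrations spanning 10^-4 to 10^-8 M for 48 h at 37 °C. Cells were TCA-fixed, stained with 0.4% SRB and read at 515 nm against time-zero and vehicle controls. GI50 is the concentration giving a 50% reduction in net protein increase.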

[3] = system: HOP-62; test: Growth inhibition of human HOP62 cells incubated for 48 hrs by sulforhodamine B assay; format: functional; details: HOP-62, 48 h; procedure, shortened: as §2
[4] = system: COLO 205; test: Growth inhibition of human COLO205 cells incubated for 48 hrs by sulforhodamine B assay; format: functional; details: COLO 205, 48 h; procedure, shortened: as §2
[5] = system: SNB-75; test: Growth inhibition of human SNB75 cells incubated for 48 hrs by sulforhodamine B assay; format: functional; details: SNB-75, 48 h; procedure, shortened: as §1
[6] = system: M14; test: Growth inhibition of human M14 cells incubated for 48 hrs by sulforhodamine B assay; format: functional; details: M14, 48 h; procedure, shortened: as §2
[7] = system: MDA-MB-435; test: Growth inhibition of human MDA-MB-435 cells incubated for 48 hrs by sulforhodamine B assay; format: functional; details: MDA-MB-435, 48 h; procedure, shortened: as §2
[8] = system: SK-MEL-2; test: Growth inhibition of human SK-MEL-2 cells incubated for 48 hrs by sulforhodamine B assay; format: functional; details: SK-MEL-2, 48 h; procedure, shortened: as §2
[9] = system: SK-MEL-5; test: Growth inhibition of human SK-MEL-5 cells incubated for 48 hrs by sulforhodamine B assay; format: functional; details: SK-MEL-5, 48 h; procedure, shortened: as §2
[10] = system: UACC-62; test: Growth inhibition of human UACC62 cells incubated for 48 hrs by sulforhodamine B assay; format: functional; details: UACC-62, 48 h; procedure, shortened: as §1
[11] = system: IGROV-1; test: Growth inhibition of human IGROV1 cells incubated for 48 hrs by sulforhodamine B assay; format: functional; details: IGROV-1, 48 h; procedure, shortened: as §2
[12] = system: OVCAR-3; test: Growth inhibition of human OVCAR3 cells incubated for 48 hrs by sulforhodamine B assay; format: functional; details: OVCAR-3, 48 h; procedure, shortened: as §2
[13] = system: OVCAR-4; test: Growth inhibition of human OVCAR4 cells incubated for 48 hrs by sulforhodamine B assay; format: functional; details: OVCAR-4, 48 h; procedure, shortened: as §2
[14] = system: 786-0; test: Growth inhibition of human 786-0 cells incubated for 48 hrs by sulforhodamine B assay; format: functional; details: 786-0, 48 h; procedure, shortened: as §2
[15] = system: ACHN; test: Growth inhibition of human ACHN cells incubated for 48 hrs by sulforhodamine B assay; format: functional; procedure, shortened: as §2
[16] = system: CAKI-1; test: Growth inhibition of human Caki1 cells incubated for 48 hrs by sulforhodamine B assay; format: functional; details: CAKI-1, 48 h; procedure, shortened: as §2
[17] = system: TK-10; test: Growth inhibition of human TK10 cells incubated for 48 hrs by sulforhodamine B assay; format: functional; details: TK-10, 48 h; procedure, shortened: as §1
[18] = system: PC-3; test: Growth inhibition of human PC3 cells incubated for 48 hrs by sulforhodamine B assay; format: functional; details: PC-3, 48 h; procedure, shortened: as §2
[19] = system: DU-145; test: Growth inhibition of human DU145 cells incubated for 48 hrs by sulforhodamine B assay; format: functional; details: DU-145, 48 h; procedure, shortened: as §2
[20] = system: MDA-MB-231; test: Growth inhibition of human MDA-MB-231/ATCC cells incubated for 48 hrs by sulforhodamine B assay; format: functional; details: MDA-MB-231, 48 h; procedure, shortened: as §2
[21] = system: Hs-578T; test: Growth inhibition of human Hs 578T cells incubated for 48 hrs by sulforhodamine B assay; format: functional; procedure, shortened: as §2
[22] = system: BT-549; test: Growth inhibition of human BT549 cells incubated for 48 hrs by sulforhodamine B assay; format: functional; details: BT-549, 48 h; procedure, shortened: as §2
[23] = system: T47D; test: Growth inhibition of human T47D cells incubated for 48 hrs by sulforhodamine B assay; format: functional; procedure, shortened: as §1
[24] = system: MDA-MB-468; test: Growth inhibition of human MDA-MB-468 cells incubated for 48 hrs by sulforhodamine B assay; format: functional; details: MDA-MB-468, 48 h; procedure, shortened: as §2
[25] = Solubility of the compound in water; format: physicochemical; details: buffer
[26] = Induction of apoptosis in AML01 cells isolated from acute myelogenous leukemia patient after 24 hrs by annexin V/7-AAD/propidium iodide staining-based flow cytometric method; format: functional, cell-based; details: Homo sapiens, AML01, 24 h
Procedure, shortened: (§3)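 Primary AML specimens from consenting patients were Ficoll-separated and some were cryopreserved. Cells were held 1 h in serum-free IMDM with 20% BIT 9500, LDL and beta-mercaptoethanol before drug. Drugs were diluted from DMSO stock into PBS, final DMSO ≤0.5%. Dosing was 0.5–10 μM for 24 h. Annexin V/7-AAD flow cytometry scored double-negative (non-apoptotic) cells, normalized to vehicle, in triplicate, and EC50 came from dose-response curves.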

[27] = Induction of apoptosis in AML02 cells isolated from acute myelogenous leukemia patient after 24 hrs by annexin V/7-AAD/propidium iodide staining-based flow cytometric method; format: functional, cell-based; details: Homo sapiens; procedure, shortened: as §3
[28] = Induction of apoptosis in AML03 cells isolated from acute myelogenous leukemia patient after 24 hrs by annexin V/7-AAD/propidium iodide staining-based flow cytometric method; format: functional, cell-based; details: Homo sapiens; procedure, shortened: as §3
[29] = Induction of apoptosis in AML04 cells isolated from acute myelogenous leukemia patient after 24 hrs by annexin V/7-AAD/propidium iodide staining-based flow cytometric method; format: functional, cell-based; details: Homo sapiens; procedure, shortened: as §3
[30] = Potency index, ratio of PTL EC50 to compound EC50 for human M9-ENL1 cells; format: functional
Procedure, shortened: (§4)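 M9-ENL1 AML cells, derived by MLL-ENL transduction of human blood cells, were plated at 10^6 cells/mL in alpha-MEM with 5% human plasma, 20% FBS, SCF, IL-3, IL-7 and FLT3 ligand. Exposure was 24 h. Non-apoptotic (Annexin V/7-AAD double-negative) fraction was normalized to vehicle, in triplicate, to give EC50. PTL and MMB were run as reference controls.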

[31] = Potency index, ratio of melampomagnolide-B EC50 to compound EC50 for human M9-ENL1 cells; format: functional; procedure, shortened: as §4
[32] = species: Rattus norvegicus; test: Induction of necrosis in rat 9LSF cells at 20 uM after 48 hrs by microscopic analysis; format: functional, cell-based
Procedure, shortened: (§5)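 Rat 9L-SF gliosarcoma cells were grown in DMEM/F12 with 10% iron-supplemented calf serum at 37 °C under 5% CO2. Treatment was applied to 50% confluent monolayers. Cell detachment and necrosis were scored visually by microscopy.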

[33] = species: Rattus norvegicus; test: Induction of cell detachment in rat 9LSF cells at 20 uM after 48 hrs by microscopic analysis; format: functional, cell-based; procedure, shortened: as §5

## CN(C)CC1C(=O)O[C@@H]2[C@H]3O[C@]3(C)CC/C=C(/COC(=O)c3cc4ccccc4[nH]3)CC[C@@H]12.O=C(O)/C=C/C(=O)O (stereo partly specified)
[1]
  GI50: 1590 nM
[2]
  GI50: 3360 nM
[3]
  GI50: 2200 nM
[4]
  GI50: 1980 nM
[5]
  GI50: 3210 nM
[6]
  GI50: 1570 nM
[7]
  GI50: 1280 nM
[8]
  GI50: 2100 nM
[9]
  GI50: 1850 nM
[10]
  GI50: 1650 nM
[11]
  GI50: 2070 nM
[12]
  GI50: 350 nM
[13]
  GI50: 1360 nM
[14]
  GI50: 1710 nM
[15]
  GI50: 670 nM
[16]
  GI50: 1110 nM
[17]
  GI50: 2120 nM
[18]
  GI50: 2370 nM
[19]
  GI50: 1490 nM
[20]
  GI50: 1740 nM
[21]
  GI50: 3030 nM
[22]
  GI50: 1570 nM
[23]
  GI50: 2110 nM
[24]
  GI50: 1120 nM
[25]
  solubility: Soluble

## C=C1C(=O)O[C@@H]2[C@H]3O[C@]3(C)CC/C=C(/COC(=O)/C=C/c3c[nH]c4ccccc34)CC[C@@H]12
[1]
  GI50: 270 nM
[2]
  GI50: 230 nM
[3]
  GI50: 820 nM
[4]
  GI50: 220 nM
[5]
  GI50: 170 nM
[6]
  GI50: 220 nM
[7]
  GI50: 220 nM
[8]
  GI50: 200 nM
[9]
  GI50: 200 nM
[10]
  GI50: 170 nM
[11]
  GI50: 220 nM
[12]
  GI50: 170 nM
[13]
  GI50: 200 nM
[14]
  GI50: 220 nM
[15]
  GI50: 200 nM
[17]
  GI50: 270 nM
[18]
  GI50: 320 nM
[19]
  GI50: 390 nM
[20]
  GI50: 170 nM
[21]
  GI50: 350 nM
[22]
  GI50: 170 nM
[23]
  GI50: 200 nM
[24]
  GI50: 190 nM
[26]
  EC50: 1300 nM
[27]
  EC50: 910 nM
[28]
  EC50: 320 nM
[29]
  EC50: 1000 nM
[30]
  Ratio IC50: 9
[31]
  Ratio IC50: >20
[32]
  Activity: Active
[33]
  Activity: Active

Source: ChEMBL document CHEMBL4138104, “Indole carboxylic acid esters of melampomagnolide B are potent anticancer agents against both hematological and solid tumor cells” (Eur J Med Chem, 2017)
